We go through 21 compounds from ChEMBL document CHEMBL1154785, “Identification of critical ligand binding determinants in Mycobacterium tuberculosis adenosine-5'-phosphosulfate reductase” (J Med Chem, 2009).

Series [1] can be described thus: Binding affinity to Mycobacterium tuberculosis adenosine-5'-phosphosulfate reductase assessed as S-sulfocysteine formation at pH 5.5 by single turnover method in absence of thioredoxin.
A short description of series [2]: Dissociation constant, pKa at pH 6 to 9.5. It counts as physicochemical.
Series [3] is described as follows: Dissociation constant, pKa in solution. In kind it is physicochemical.
The nature of series [4]: Binding affinity to Mycobacterium tuberculosis adenosine-5'-phosphosulfate reductase assessed as S-sulfocysteine formation at pH 9 by single turnover method.
Series [5] can be described thus: Binding affinity to Mycobacterium tuberculosis adenosine-5'-phosphosulfate reductase assessed as S-sulfocysteine formation at pH 7.5 by single turnover method.
The nature of series [6]: Binding affinity to Mycobacterium tuberculosis adenosine-5'-phosphosulfate reductase assessed as S-sulfocysteine formation at pH 7.5 by single turnover method in absence of MgCl2.
Series [7] concerns Mycobacterium tuberculosis. In words: Ratio of Kd for Mycobacterium tuberculosis adenosine-5'-phosphosulfate reductase in presence of 0.5 mM MgCl2 to Kd Mycobacterium tuberculosis adenosine-5'-phosphosulfate reductase in absence of MgCl2.
The nature of series [8]: Binding affinity to Mycobacterium tuberculosis adenosine-5'-phosphosulfate reductase assessed as S-sulfocysteine formation at pH 7.5 by single turnover method in presence of 2 mM MgCl2.
The nature of series [9]: Displacement of [35S]APS from Mycobacterium tuberculosis adenosine-5'-phosphosulfate reductase by liquid scintillation counting. An outline of the steps:
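Purified enzyme; reduction of ³⁵S-APS to sulfite at 30 °C in 100 mM bis-tris propane pH 7.5, 5 mM DTT and 10 μM thioredoxin. Quenched with 2% charcoal containing 20 mM Na₂SO₃, then ³⁵S-sulfite in the supernatant counted by scintillation. k_obs taken at varied inhibitor levels with [³⁵S-APS] ≪ K1/2, fit to competitive inhibition (Ki taken as Kd). At least two independent experiments.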
A general note: Loss of bound radioactivity is the signal in a displacement assay; it reports binding, not function.

Series [10] in a line: Binding affinity to Mycobacterium tuberculosis adenosine-5'-phosphosulfate reductase assessed as S-sulfocysteine formation at pH 7.5 by single turnover method in presence of 0.5 mM MgCl2.
The subject of series [11] is Mycobacterium tuberculosis. The series can be described thus: Ratio of Kd for Mycobacterium tuberculosis adenosine-5'-phosphosulfate reductase in presence of 2 mM MgCl2 to Kd Mycobacterium tuberculosis adenosine-5'-phosphosulfate reductase in absence of MgCl2.
The test system of series [12] is Mycobacterium tuberculosis. In words: Ratio of Kcat to Km of Mycobacterium tuberculosis adenosine-5'-phosphosulfate reductase. As to conditions: tested as the 35S-labelled form.

The term Kd denotes a measure of binding affinity in units of concentration. By pKa is commonly meant the negative logarithm of the acid dissociation constant. In the case of `Nc1ncnc2c1ncn2[C@@H]1O[C@H](COP(O)(O)=S)[C@@H](O)[C@H]1O`, in series [1], the Kd was 3.3 µM. In addition, the pKa in series [2] and in series [3] was 7.7 throughout.

In the case of `Nc1ncnc2c1ncn2[C@@H]1O[C@H](COP(=O)(O)OP(N)(=O)O)[C@@H](O)[C@H]1O`, the Kd in series [4] turned out to be 56.8 µM; in [1], 410 µM; in series [5], 410 µM.

Take `Nc1ncnc2c1ncn2[C@@H]1O[C@H](COP(=O)(O)O)[C@@H](OP(=O)(O)O)[C@H]1O`: in series [1], the Kd came out at 770 µM.

Regarding `Nc1ncnc2c1ncn2[C@@H]1O[C@H](COP(N)(=O)O)[C@@H](O)[C@H]1O`, the Kd in series [4] was 82 µM; in [1] it was 100 µM; in series [5], 100 µM.

Regarding `Nc1ncnc2c1ncn2[C@@H]1O[C@H](COP(=O)(O)O)[C@@H](O)[C@H]1O` [ADENOSINE PHOSPHATE], the Kd in series [6] was determined as 5.4 µM; in [8], 31 µM; in [1], 5.4 µM; in series [9] it was 5.4 µM; in series [10], 21 µM. The Ratio in series [7] and in series [11] was 5 each time. In series [2], this compound yielded a pKa of 8.1.

Take `Nc1ncnc2c1ncn2[C@@H]1O[C@H](COP(=O)(O)CP(=O)(O)O)[C@@H](O)[C@H]1O` [PHOSPHOMETHYLPHOSPHONIC ACID ADENOSYL ESTER]: in series [1], the Kd was determined as 27 µM.

As to `Nc1ncnc2c1ncn2[C@@H]1O[C@H](CO)[C@@H](O)[C@H]1O` [ADENOSINE], the Kd in series [1] was found to be 3000 µM.

On to `Nc1ncnc2c1ncn2[C@@H]1O[C@H](CO)[C@@H](OP(=O)(O)O)[C@H]1O`, for which the Kd in series [1] came to 3200 µM.

Regarding `O=P(O)(O)OC[C@H]1O[C@@H](O)[C@H](O)[C@@H]1O`, the Kd in series [1] is 93 µM.

Regarding `Nc1ncnc2c1ncn2[C@@H]1O[C@H](COP(=O)(S)OP(=O)(O)O)[C@@H](O)[C@H]1O` (stereo partly specified), the dissociation constant (Kd) in series [1] stood at 0.8 µM.

Turning to `Nc1ncnc2c1ncn2[C@@H]1O[C@H](COP(=O)(O)CS(=O)(=O)O)[C@@H](O)[C@H]1O`, the Kd in [1] is 700 µM.

With `Nc1ncnc2c1ncn2[C@@H]1O[C@H](COP(=O)(O)OP(=O)(O)S)[C@@H](O)[C@H]1O` (stereo partly specified), the Kd in series [1] was 0.15 µM. In addition, the pKa in [2] is 5.8; in series [3], 5.2.

In the case of `Nc1ncnc2c1ncn2[C@@H]1O[C@H](COP(=O)(O)NP(=O)(O)O)[C@@H](O)[C@H]1O`, the figures for the Kd in series [4], in series [1] and in series [5] were 110 µM, 260 µM and 257 µM, respectively.

Turning to `Nc1[nH]cnc2ncnc1-2` [ADENINE], the Kd in series [1] is no less than 90000 µM.

In the case of `Nc1ncnc2c1ncn2[C@@H]1O[C@H](COP(=O)(S)OS(=O)(=O)O)[C@@H](O)[C@H]1O` (mixture of isomers), in series [1], the Kd amounted to 43 µM.

In the case of `Nc1ncnc2c1ncn2[C@@H]1O[C@H](COP(=O)(O)OP(=O)(O)O)[C@@H](O)[C@H]1O` [ADENOSINE DIPHOSPHATE], the Kd in series [6] amounted to 4.3 µM; in series [8] it was 20 µM; in series [1] it was 4.3 µM; in [10], 7.3 µM. Besides, the Ratio in series [7] and in [11] was 5 each time. The pKa in series [2] was 6.4.

As a reminder, the Ki is a measure of affinity in units of concentration, obtained from inhibition or displacement. `Nc1ncnc2c1ncn2[C@@H]1O[C@H](COP(=O)(O)OS(=O)(=O)O)[C@@H](O)[C@H]1O`: in series [12], the kcat/Km was 2 ×10⁶ /M/s. For the same compound, in series [1], the Kd was found to be 0.2 µM and the Ki was determined as 200 nM.

Take `O[C@@H]1[C@H](O)[C@H](O)CO[C@H]1O` [RIBOSE (PYRANOSE)]: the Kd in [1] turned out to be 680000 µM.

`Nc1ncnc2c1ncn2[C@@H]1O[C@H](COP(=O)(O)C(F)(F)P(=O)(O)O)[C@@H](O)[C@H]1O`: in series [1], the Kd was 13 µM.

With `O=S(=O)(O)O` [SULFURIC ACID], in series [1], the Kd was no less than 310000 µM.

For the compound `O=P(O)(O)O` [PHOSPHORIC ACID], the Kd in series [1] amounted to 66000 µM.
